MC4R antag cAMP = antagonists of human melanocortin 4 receptor (MC4R) | P32245 | MC4R-expressing cells, MTII-stimulated cAMP, LANCE TR-FRET | inhibition, % at 6.5 µM | actives 0.48% (n = 360,000);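 active = inhibition above its plate's cutoff, the mean of tested wells on that plate plus 3 SD, cut at about 29% in these data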;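 note: 0% = Melanotan II alone and 100% = Melanotan II plus saturating MCL0020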
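System: U2OS cells stably expressing human melanocortin 4 receptor (MC4R). Reagent: Melanotan II challenge after compound preincubation. Doses: 6.5 µM. Times: 30-min compound, 1-h challenge, 1-h detection, room temperature. Measured by: TR-FRET with Eu-cAMP and labeled anti-cAMP, 671 nm. Replicates: singlicate.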
MC4R barr agon = activates human MC4R beta-arrestin recruitment; actives 0.98% (n = 360,000); P32245; U2OS MC4R beta-arrestin complementation, luminescence; percent of melanotan II response, DMSO zero; activation, % at 8.9 µM; AID 540308;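 active = activation above a per-plate cutoff, the mean activation of sample wells on that plate plus 3 SD, cut at about 8% in these data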
CSC inhib = cancer stem cell inhibition | cancer stem cell-like cells viability, luminescence | inhibition, % at 7.5 µM | actives 1.1% (n = 300,000) | AID 2717; in the data active = inhibition above about 75%; inconclusive = no clear call, values can overlap the other calls; tested in HMLE shEcad cells
ANO1 block = inhibitors of mouse TMEM16A calcium-activated chloride channel | Q8BHY3 | HEK293 TMEM16A/YFP iodide influx fluorescence, ionomycin | normalized B-score (activity score, 25-100; higher = stronger inhibition) at 10 µM | actives 1.2% (n = 310,000) | AID 588511;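 active = ratio plate-corrected score three or more library SD toward inhibition, starting fluorescence score within five deviations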;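 note: score derived from kinetic fluorescence span divided by baseline fluorescence per well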
Target sequence (Q8BHY3 whole entry, looked up): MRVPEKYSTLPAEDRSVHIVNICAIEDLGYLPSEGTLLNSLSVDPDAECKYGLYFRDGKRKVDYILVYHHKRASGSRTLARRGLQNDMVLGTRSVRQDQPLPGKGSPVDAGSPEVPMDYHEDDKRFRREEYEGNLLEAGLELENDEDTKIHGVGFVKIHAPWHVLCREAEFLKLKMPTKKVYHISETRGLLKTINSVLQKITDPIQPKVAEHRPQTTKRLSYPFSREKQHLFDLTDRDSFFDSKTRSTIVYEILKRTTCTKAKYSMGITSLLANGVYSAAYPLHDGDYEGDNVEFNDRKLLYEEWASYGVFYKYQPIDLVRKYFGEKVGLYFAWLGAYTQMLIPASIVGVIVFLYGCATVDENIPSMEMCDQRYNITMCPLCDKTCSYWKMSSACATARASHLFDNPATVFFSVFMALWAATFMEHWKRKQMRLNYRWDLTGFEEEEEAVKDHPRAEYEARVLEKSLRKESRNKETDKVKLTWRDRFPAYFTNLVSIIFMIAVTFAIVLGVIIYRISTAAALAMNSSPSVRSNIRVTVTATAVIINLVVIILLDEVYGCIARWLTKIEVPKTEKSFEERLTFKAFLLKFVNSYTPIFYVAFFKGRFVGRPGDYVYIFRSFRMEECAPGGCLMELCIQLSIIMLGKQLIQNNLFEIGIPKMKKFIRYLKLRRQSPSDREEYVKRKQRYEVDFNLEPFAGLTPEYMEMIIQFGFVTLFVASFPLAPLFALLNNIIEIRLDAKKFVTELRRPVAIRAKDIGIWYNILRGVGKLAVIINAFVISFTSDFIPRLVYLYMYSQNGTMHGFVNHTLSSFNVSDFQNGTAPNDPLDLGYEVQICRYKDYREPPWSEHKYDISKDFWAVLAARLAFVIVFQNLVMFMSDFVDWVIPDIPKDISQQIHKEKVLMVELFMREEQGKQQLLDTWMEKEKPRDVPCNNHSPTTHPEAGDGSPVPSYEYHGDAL
ANO1 activ = mouse TMEM16A channel activation, primary screen. B-score at 10 µM. HEK293 TMEM16A/YFP-H148Q/I152L, iodide quench fluorescence; hits give low values. actives 0.3% (n = 340,000). AID 623877;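 active = fluorescence-ratio B-score plate-corrected deviation score at least 3 library SD below zero, with starting fluorescence score within 5 deviations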;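 note: channel opened by trigger with iodide after compound preincubation; score built on the fluorescence ratio of max minus min over baseline; more negative score means more quench and so TMEM16A activation or potentiation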
Beta apoptosis = blocks beta cell apoptosis; INS-1E cytokine-induced death, ATP luminescence, 48 h; percent of positive-control rescue, neutral wells zero; protection from apoptosis, % (test concentration not listed); actives 0.8% (n = 300,000);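 active = Every replicate reaches about 75%, or at least half do and their mean reaches it too, limit read from the data; inconclusive = At least half of replicates reach the limit but their mean does not; inactive = Under half of replicates reach the limit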;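 note: 0% = cytokine-treated negative control wells and 100% = positive control rescue; higher means more ATP so stronger rescue from cytokine killing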
The depositor's hits bear a star; i = inactive; ? = inconclusive; / = no result shown; + = active, no number. In the library only some 3.8% were active in any assay of this set; here they are far more common.

SMILES	MC4R antag cAMP	MC4R barr agon	CSC inhib	ANO1 block	ANO1 activ	Beta apoptosis
CCc1ccc([C@@H]2CC=C(C(=O)O)[C@H](c3cccc(Cl)c3)N2S(=O)(=O)c2ccc(C)cc2)cc1	19	1	-3	100*	i	2
COc1ccc(N=C2SC(C(=O)Nc3ccc4c(c3)OCO4)CC(=O)N2C)cc1 (stereo unspecified)	7	1	15	i	i	-7
CN(CC(=O)NCc1ccc2c(c1)OCO2)S(=O)(=O)c1ccc(F)cc1	17	0	0	i	i	-1
CS(=O)(=O)c1nc(-c2ccccc2)cc(-c2ccccc2)c1C#N	30*	-2	2	i	i	5
Cc1ccc(Oc2c(C(N)=O)cc([N+](=O)[O-])cc2[N+](=O)[O-])cc1	19	-2	+	i	i	5
Cn1c(=O)[nH]c(=O)c2c1nc(NCCc1ccccc1)n2CC(O)COc1ccccc1 (stereo unspecified)	7	3	5	i	-51*	3
Cc1nc(CN2C(=O)C3(CCC3)ON=C2c2cccc(Cl)c2)cs1	13	0	/	/	/	/
N#C/C(=C\c1cn(CC(=O)O)c2ccccc12)C(=O)NCc1ccccc1	1	-2	-7	i	i	-1
O=S(=O)(c1ccc(S(=O)(=O)N(Cc2ccccc2)Cc2ccco2)cc1)N1CCCC1	-1	8.5*	-4	i	i	-2
Nc1nc2ccccc2n1/N=C/c1cccnc1	9	-1	/	i	i	-11
Cc1ccn2c(NCc3ccccc3)c(-c3cccc(SC4CCCCC4)c3)nc2c1	7	-1	99*	/	i	-1
COc1ccc(CNC(=O)c2csc(Cc3ccc(OC)cc3)n2)cc1	3	0	0	i	i	2
Nc1ccc2nc(CN3CCOCC3)[nH]c2c1	-5	3	-7	i	-19*	-1
COC(=O)C(C(=O)OC)C(C)C(C(=O)OC)C(=O)OC	11	0	6	i	-18*	-1
CC(=O)Nc1cnc(-c2ccc3c(c2)OCO3)cn1	-2	-2	/	/	/	/
Cc1[nH]c2ccccc2c1C(=O)CSC(=S)N(C)C1CCCCC1	-5	-3	/	i	i	-2
COc1ccc(-n2c(CNc3ccc(C)cc3)nnc2SCC(=O)Nc2nc(-c3ccccc3)cs2)cc1	-7	1	3	i	i	86*
O=C(NC(=S)NNC(=O)c1ccc(Cl)cc1Cl)c1cccnc1	-9	0	14	i	i	-3
Cc1cc(Br)ccc1NC(=O)CSCc1c(C)noc1C	4	-4	-2	/	i	1
CCc1nc2ccc(C(=O)NCCCn3ccnc3)cn2c1N(C)Cc1ccc(OC)cc1	15	-1	/	/	/	/
O=C(NCC(c1ccco1)N1CCCCC1)c1cccnc1 (stereo unspecified)	9	3	-19	/	i	-13
CCC(=O)Nc1ccc(NC(=O)CSc2nc3cc4c(cc3cc2C)CCC4)cc1	1	9.4*	45	i	i	30
CCN(c1ccccc1)S(=O)(=O)c1ccc(C(=O)Nc2ccncc2)cc1	4	2	-14	i	i	-9
COc1ccccc1N1C(C)=CC(=C(C#N)c2nc3ccccc3s2)C=C1C	3	-2	32	i	i	128*
Oc1ccc(Br)cc1/C=N/NC(=S)NCCc1ccccc1	-2	2	105*	i	i	13
SMILES	MC4R antag cAMP	MC4R barr agon	CSC inhib	ANO1 block	ANO1 activ	Beta apoptosis
O=C1/C(=C\c2cccc(O)c2O)SC(=S)N1Cc1ccccc1	0	4	86*	i	i	-2
CCc1nn2cc(C(=O)c3cc(Cl)ccc3O)cnc2c1-c1ccc(F)cc1	5	-1	7	100*	i	4
CCC(=NCc1ccc(Cl)c(Cl)c1)c1nc(-c2ccco2)oc1O	12	0	102*	i	i	5
CC1CCN(CCNC(=O)c2ccc3c(=O)n(Cc4ccc(Cl)cc4)c(=S)[nH]c3c2)CC1	13	9.9*	-7	i	i	3
FC(F)(F)c1cccc(NC(=S)NNC(=S)Nc2ccc(Cl)cc2)c1	/	/	132*	i	/	42
Cc1ccc(S(=O)(=O)CCC(=O)OCc2cc(=O)oc3cc(C)ccc23)cc1	-3	-3	6	/	i	-7
O=C(c1cc2sccc2n1Cc1ccccc1)N1CCN(c2nc3ccccc3s2)CC1	7	-2	7	i	i	99*
Cc1cc(C)n2nc(SCc3nnc(SCc4ccccc4Cl)s3)nc2n1	4	-1	/	i	i	/
FC(F)(F)c1cc(CCN2CCNC[C@@H]2Cc2ccccc2)cc(C(F)(F)F)c1	-1	2	77*	i	i	18
CCCCCCSc1cccc(-c2nc3ccc(Cl)cn3c2NCc2ccccc2)c1	-2	2	76*	i	i	7
CC(=O)c1c(C)[nH]c(C(=O)OCC(=O)c2c[nH]c3ccccc23)c1C	-2	-2	/	/	i	3
N#Cc1c(N)sc2c1CCN(CCc1ccccc1)C2	2	-2	-2	25*	i	6
CCc1nnc(NC(=O)CN2CCC(O)(c3ccccc3OC)CC2)s1	11	1	-21	i	i	-9
O=C1CC(c2ccc3c(c2)OCO3)c2cc3c(cc2N1)OCCO3 (stereo unspecified)	7	-4	-10	i	-5.1*	-4
COc1cccc(-c2cccc(NC(=O)C3CCN(CCCn4cccn4)CC3)c2)c1	21	-1	/	/	/	/
Cc1ccc(/C=C/C(=O)NC2CCCCCCC2)o1	-1	0	145*	i	i	6
NC(=S)N/N=C/c1ccc(C(F)(F)F)cc1	23	0	12	i	i	/
COc1ccccc1N1CCN(CCNC(=O)Nc2cccc(C)c2C)CC1	6	0	17	25*	i	2
CC(=O)c1ccc(OCc2cc(C(=O)N3CCN(C4CCCC4)C(=O)C3)no2)cc1	13	-2	-5	i	i	-4
O=C(c1cn(Cc2ccccc2)nc1-c1ccccc1)N1CCN(c2ccccn2)CC1	-4	-4	42	/	i	-1
CCCc1c(NC(=O)Nc2ccc(Cl)cc2Cl)cnn1-c1ccccc1	9	9.2*	47	i	i	/
Cc1ccc(C(=O)N(CC(=O)NC2CCCC2)c2ccccc2F)s1	9	2	/	/	/	/

Source: PubChem
